Measured values: ChEMBL document CHEMBL3232922, “Discovery and SAR of 6-alkyl-2,4-diaminopyrimidines as histamine H₄ receptor antagonists” (J Med Chem, 2014)
Calls of active or inactive are those of the source. No cut-off for these calls is given here.

Key:
[1] = Cmax in rat at 10 mg/kg, po; type: ADME, organism-based; set-up: dose 10 mg/kg, route oral; settings: in vivo
[2] = Half life in rat microsomes; type: ADME, Microsome
[3] = Tmax in mouse brain at 5 mg/kg, po administered as single dose by LC-MS/MS analysis; type: ADME, organism-based; set-up: dose 5 mg/kg, route oral
How it was run: (§1)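 Mice received one oral dose of 5 mg/kg. Brain, liver and kidneys were surgically removed from three mice per time point for up to 96 h after dosing. Tissue drug levels were measured by LC–MS/MS with a lower limit of quantitation of 1 ng/g. Tmax and t1/2 are reported as means.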

[4] = Half life in Balb/c mouse at 5 mg/kg, po; type: ADME, organism-based; set-up: dose 5 mg/kg, route oral; settings: in vivo
[5] = AUC in rat at 2 mg/kg, iv; type: ADME, organism-based; set-up: dose 2 mg/kg, route intravenous; settings: plasma
[6] = Half life in beagle dog at 10 mg/kg, po; type: ADME, organism-based, Canis lupus familiaris; set-up: dose 10 mg/kg, route oral; settings: in vivo
[7] = Half life in Balb/c mouse at 20 mg/kg, po; type: ADME, organism-based; set-up: dose 20 mg/kg, route oral; settings: in vivo
[8] = Tmax in mouse liver at 5 mg/kg, po administered as single dose by LC-MS/MS analysis; type: ADME, organism-based; set-up: dose 5 mg/kg, route oral; how it was run: as §1
[9] = AUC in Balb/c mouse at 2 mg/kg, iv; type: ADME, organism-based; set-up: dose 2 mg/kg, route intravenous; settings: plasma
[10] = Oral bioavailability in beagle dog at 10 mg/kg; type: ADME, organism-based, Canis lupus familiaris; settings: in vivo
[11] = AUC in Sprague-Dawley rat at 2 mg/kg, iv; type: ADME, organism-based; set-up: dose 2 mg/kg, route intravenous; settings: plasma
Histamine H4 receptor [12] = target: T1, Histamine H4 receptor (Rattus norvegicus, UniProt Q91ZY1); assay: Displacement of [3H]histamine from rat histamine H4 receptor expressed in SK-N-MC cells after 45 mins by competition binding analysis; type: cell-based
T1 sequence (Q91ZY1 whole entry): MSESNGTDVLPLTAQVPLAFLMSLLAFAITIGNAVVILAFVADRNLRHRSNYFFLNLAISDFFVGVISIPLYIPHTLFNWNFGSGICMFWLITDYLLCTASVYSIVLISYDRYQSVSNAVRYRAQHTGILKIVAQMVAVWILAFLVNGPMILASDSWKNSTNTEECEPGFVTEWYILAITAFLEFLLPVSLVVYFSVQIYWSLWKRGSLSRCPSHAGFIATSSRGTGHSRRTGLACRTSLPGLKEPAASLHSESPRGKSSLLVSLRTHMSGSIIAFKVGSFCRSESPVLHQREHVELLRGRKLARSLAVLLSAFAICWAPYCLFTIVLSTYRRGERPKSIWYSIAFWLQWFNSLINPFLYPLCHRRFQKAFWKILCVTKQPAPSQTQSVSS
How it was run: (§2)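 Transfected cells expressing the H4 receptor, competition against [3H]histamine. Ki is the geometric mean of at least three independent determinations (each in triplicate), calculated by the Cheng–Prusoff equation.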

Histamine H4 receptor [13] = target: T2, Histamine H4 receptor (Cavia porcellus, UniProt Q91ZY3); assay: Binding affinity to guinea pig histamine H4 receptor
T2 sequence (Q91ZY3 whole entry): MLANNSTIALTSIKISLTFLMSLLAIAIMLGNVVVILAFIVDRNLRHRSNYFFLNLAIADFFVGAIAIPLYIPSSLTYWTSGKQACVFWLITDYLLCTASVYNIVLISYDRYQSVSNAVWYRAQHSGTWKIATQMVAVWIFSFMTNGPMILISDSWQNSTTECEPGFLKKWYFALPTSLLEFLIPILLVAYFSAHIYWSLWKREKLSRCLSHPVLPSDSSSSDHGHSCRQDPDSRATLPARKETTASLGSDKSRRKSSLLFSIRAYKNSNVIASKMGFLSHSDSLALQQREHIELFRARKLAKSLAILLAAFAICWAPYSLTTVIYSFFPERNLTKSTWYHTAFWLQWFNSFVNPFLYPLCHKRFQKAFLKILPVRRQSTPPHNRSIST

[14] = Tmax in mouse kidney at 5 mg/kg, po administered as single dose by LC-MS/MS analysis; type: ADME, organism-based; set-up: dose 5 mg/kg, route oral; how it was run: as §1
[15] = Initial plasma concentration in Sprague-Dawley rat at 2 mg/kg, iv; type: ADME, organism-based; set-up: dose 2 mg/kg, route intravenous
[16] = Cmax in Sprague-Dawley rat at 500 mg/kg, po; type: ADME, organism-based; set-up: dose 500 mg/kg, route oral; settings: in vivo
[17] = Initial plasma concentration in beagle dog at 2 mg/kg, iv; type: ADME, organism-based, Canis lupus familiaris; set-up: dose 2 mg/kg, route intravenous
Mus musculus = assay: Antipruritic activity against histamine-induced scratching C57/bl6 mouse model assessed as inhibition of itching at 5 to 20 mg/kg, po administered 30 mins prior to histamine challenge measured over 20 mins; type: functional, organism-based
How it was run: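 Mice (n = 6–8 per group) were dosed orally in 20% hydroxypropyl-β-cyclodextran 30 min before intradermal histamine (100 μg). Magnets were placed on the ear and the mice were put in containers above a solenoid. Scratch-specific signals were counted automatically over 20 min immediately after the histamine injection.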

[18] = Ratio of drug level in liver to plasma in mouse at 5 mg/kg, po administered as single dose […] by LC-MS/MS analysis; type: ADME, organism-based; set-up: dose 5 mg/kg, route oral
Histamine H4 receptor [19] = target: Histamine H4 receptor (Homo sapiens, UniProt Q9H3N8); assay: Displacement of [3H]histamine from human recombinant histamine H4 receptor expressed in SK-N-MC cells after 45 mins by competition binding analysis; type: cell-based
[20] = target: Voltage-gated inwardly rectifying potassium channel KCNH2 (Homo sapiens, UniProt Q12809); assay: Inhibition of human ERG channel up to 30 uM by astemizole binding assay
Voltage-gated inwardly rectifying potassium channel KCNH2, sequence (Q12809 whole entry): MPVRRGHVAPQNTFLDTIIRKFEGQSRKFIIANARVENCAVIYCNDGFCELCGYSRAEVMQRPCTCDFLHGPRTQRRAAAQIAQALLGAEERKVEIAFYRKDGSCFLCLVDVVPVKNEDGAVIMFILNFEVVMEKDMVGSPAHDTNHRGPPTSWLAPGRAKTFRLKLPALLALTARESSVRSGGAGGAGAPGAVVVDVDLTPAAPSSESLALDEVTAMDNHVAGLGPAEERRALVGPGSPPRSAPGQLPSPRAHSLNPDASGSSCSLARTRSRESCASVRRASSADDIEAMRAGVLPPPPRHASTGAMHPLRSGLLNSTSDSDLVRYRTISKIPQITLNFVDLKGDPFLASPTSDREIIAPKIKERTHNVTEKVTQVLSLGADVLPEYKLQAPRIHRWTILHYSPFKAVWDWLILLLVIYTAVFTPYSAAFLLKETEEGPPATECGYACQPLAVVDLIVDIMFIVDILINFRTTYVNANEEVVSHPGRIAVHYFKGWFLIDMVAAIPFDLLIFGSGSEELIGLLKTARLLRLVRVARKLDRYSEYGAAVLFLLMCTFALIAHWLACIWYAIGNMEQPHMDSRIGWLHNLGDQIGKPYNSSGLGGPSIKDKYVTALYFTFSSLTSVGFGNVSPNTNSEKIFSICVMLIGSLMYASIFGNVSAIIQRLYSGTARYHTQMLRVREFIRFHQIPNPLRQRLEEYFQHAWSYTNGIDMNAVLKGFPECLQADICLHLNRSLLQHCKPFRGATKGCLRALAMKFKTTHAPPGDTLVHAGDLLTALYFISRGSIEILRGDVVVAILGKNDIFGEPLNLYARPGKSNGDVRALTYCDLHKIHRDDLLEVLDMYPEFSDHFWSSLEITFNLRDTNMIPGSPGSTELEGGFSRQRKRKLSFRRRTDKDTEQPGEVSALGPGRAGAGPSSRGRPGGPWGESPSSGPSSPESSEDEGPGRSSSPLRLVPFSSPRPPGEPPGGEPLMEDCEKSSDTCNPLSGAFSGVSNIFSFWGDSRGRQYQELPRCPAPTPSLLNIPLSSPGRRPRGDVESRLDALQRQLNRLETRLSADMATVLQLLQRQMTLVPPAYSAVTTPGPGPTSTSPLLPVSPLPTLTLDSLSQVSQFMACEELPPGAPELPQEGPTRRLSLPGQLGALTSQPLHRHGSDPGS

Histamine H4 receptor [21] = target: T3, Histamine H4 receptor (Mus musculus, UniProt Q91ZY2); assay: Displacement of [3H]histamine from mouse histamine H4 receptor expressed in SK-N-MC cells after 45 mins by competition binding analysis; type: cell-based; how it was run: as §2
T3 sequence (Q91ZY2 whole entry): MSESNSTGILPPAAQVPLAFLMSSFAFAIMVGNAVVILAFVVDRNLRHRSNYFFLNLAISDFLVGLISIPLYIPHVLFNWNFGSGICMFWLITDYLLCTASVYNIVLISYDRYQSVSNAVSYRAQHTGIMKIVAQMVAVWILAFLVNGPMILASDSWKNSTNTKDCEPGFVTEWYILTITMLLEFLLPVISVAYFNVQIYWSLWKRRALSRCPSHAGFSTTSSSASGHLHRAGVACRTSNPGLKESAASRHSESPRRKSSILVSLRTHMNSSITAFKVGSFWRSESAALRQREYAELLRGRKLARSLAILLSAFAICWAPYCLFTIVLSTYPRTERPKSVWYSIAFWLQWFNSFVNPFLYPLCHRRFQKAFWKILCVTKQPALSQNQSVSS

[22] = Half life in Sprague-Dawley rat at 200 mg/kg, po; type: ADME, organism-based; set-up: dose 200 mg/kg, route oral; settings: in vivo
Cytochrome P450 2D6 = Cytochrome P450 2D6 (Homo sapiens, UniProt P10635); assay: Inhibition of CYP2D6 (unknown origin) at 50 to 100 uM; type: ADME
Cytochrome P450 2D6, sequence (P10635 whole entry): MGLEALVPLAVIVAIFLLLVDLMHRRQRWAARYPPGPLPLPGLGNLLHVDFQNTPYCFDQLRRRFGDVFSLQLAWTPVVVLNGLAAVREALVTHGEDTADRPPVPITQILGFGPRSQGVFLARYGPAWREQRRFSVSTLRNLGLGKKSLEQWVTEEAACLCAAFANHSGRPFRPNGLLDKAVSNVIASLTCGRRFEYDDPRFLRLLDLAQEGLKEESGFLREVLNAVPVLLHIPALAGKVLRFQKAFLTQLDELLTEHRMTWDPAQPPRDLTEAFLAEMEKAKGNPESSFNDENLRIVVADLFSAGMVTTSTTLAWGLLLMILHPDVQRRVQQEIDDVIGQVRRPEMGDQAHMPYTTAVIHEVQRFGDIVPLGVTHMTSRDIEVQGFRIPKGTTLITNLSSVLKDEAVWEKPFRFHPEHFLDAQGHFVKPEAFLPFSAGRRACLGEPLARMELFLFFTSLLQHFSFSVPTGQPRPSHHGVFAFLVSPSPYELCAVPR

[23] = AUC in Sprague-Dawley rat at 50 mg/kg, po; type: ADME, organism-based; set-up: dose 50 mg/kg, route oral; settings: plasma
Histamine H4 receptor [24] = target: T1, Histamine H4 receptor; assay: Antagonist activity at rat histamine H4 receptor expressed in SK-N-MC cells assessed as reduction of histamine-induced inhibition of cAMP-mediated beta-galactosidase reporter gene activity treated 10 mins prior to histamine challenge by microplate reader analysis; type: functional, cell-based; settings: read-out: pA2 (converted)
[25] = Half life in Sprague-Dawley rat at 50 mg/kg, po; type: ADME, organism-based; set-up: dose 50 mg/kg, route oral; settings: in vivo
[26] = Cmax in Sprague-Dawley rat at 50 mg/kg, po; type: ADME, organism-based; set-up: dose 50 mg/kg, route oral; settings: in vivo
[27] = Oral bioavailability in Sprague-Dawley rat at 10 mg/kg; type: ADME, organism-based; settings: in vivo
[28] = AUC in Sprague-Dawley rat at 200 mg/kg, po; type: ADME, organism-based; set-up: dose 200 mg/kg, route oral; settings: plasma
[29] = Cmax in Sprague-Dawley rat at 10 mg/kg, po; type: ADME, organism-based; set-up: dose 10 mg/kg, route oral; settings: in vivo
[30] = Half life in rat liver microsomes; type: ADME
[31] = Half life in rat at 2 mg/kg, iv; type: ADME, organism-based; set-up: dose 2 mg/kg, route intravenous; settings: in vivo
[32] = Half life in mouse liver at 5 mg/kg, po administered as single dose by LC-MS/MS analysis; type: ADME, organism-based; set-up: dose 5 mg/kg, route oral; how it was run: as §1
[33] = Half life in human microsomes; type: ADME, Microsome

Cmax [1]: 300 nM | half-life [2]: 1.02 h | Tmax [3]: 6 h | half-life [4]: 6.8 h | AUC [5]: 1.4 µM·h | half-life [6]: 11.2 h | half-life [7]: 4.7 h | Tmax [8]: 2 h | AUC [9]: 3.27 µM·h | bioavailability [10]: 95% | AUC [11]: 1.4 µM·h | Ki (Histamine H4 receptor [12]): 188 nM | Ki (Histamine H4 receptor [13]): 306 nM | Tmax [14]: 2 h | C0 [15]: 1100 nM | Cmax [16]: 7070 nM | C0 [17]: 4220 nM | Kp [18]: 23.2 | Ki (Histamine H4 receptor [19]): 12.5 nM | Ki (Histamine H4 receptor [21]): 5.3 nM | half-life [22]: 6.16 h | inhibition (INH) (Cytochrome P450 2D6): Not Active | AUC [23]: 13.4 µM·h | Kb (Histamine H4 receptor [24]): 63.1 nM | half-life [25]: 5.45 h | Cmax [26]: 1250 nM | bioavailability [27]: 35% | AUC [28]: 71.2 µM·h | Cmax [29]: 260 nM | half-life [30]: > 2 h | half-life [31]: 2.1 h | half-life [32]: 22.3 h | half-life [33]: > 3 h
Structure (SMILES): CC(C)c1cc(N2CC[C@@H](N)C2)nc(N)n1 [JNJ-39758979]
inhibition (Mus musculus): Active | inhibition (INH) [20]: Not Active
